Data from ChEMBL document CHEMBL4196022, “Alkynyl-containing phenylthiazoles: Systemically active antibacterial agents effective against methicillin-resistant Staphylococcus aureus (MRSA)” (Eur J Med Chem, 2018).
In brackets after ≈: the same amount, converted by molar mass. Activity calls are given as the source filed them. The rule behind the calls is not given here.

Tests used:
[1] = human, microsomes, 1 h, 0.1 µM
Staphylococcus aureus [2] = assay: Antibacterial activity against methicillin-resistant Staphylococcus aureus USA300 after 20 hrs by broth microdilution assay; format: functional; settings: USA300, 20 h
Summary of the method: (§1)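 Broth microdilution per CLSI in cation-adjusted Mueller Hinton broth. Compounds serially diluted, in triplicate. Incubation at 37 °C for at least 20 hours. MIC taken as the lowest concentration with no visible bacterial growth.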

Staphylococcus aureus [3] = assay: Bactericidal activity against methicillin-resistant Staphylococcus aureus USA300 up to 18 hrs by broth microdilution assay; format: functional; settings: USA300, 18 h, read-out: MBC99.9
Staphylococcus aureus [4] = assay: Bactericidal activity against methicillin resistant Staphylococcus aureus NRS123 (USA400) up to 18 hrs by broth microdilution assay; format: functional; settings: read-out: MBC99.9
Staphylococcus aureus [5] = assay: Potency index, ratio of vancomycin MIC to compound MIC for antibacterial activity against vancomycin-resistant Staphylococcus aureus VRS10; format: functional
Staphylococcus aureus [6] = assay: Potency index, ratio of vancomycin MIC to compound MIC for antibacterial activity against vancomycin-resistant Staphylococcus aureus VRS11a; format: functional
Staphylococcus aureus [7] = assay: Bactericidal activity against methicillin-resistant Staphylococcus aureus USA300 assessed as reduction in bacterial load at 4 times MIC after 12 hrs by time kill assay relative to control; format: functional
Staphylococcus aureus [8] = assay: Antibacterial activity against methicillin-resistant Staphylococcus aureus NRS123 (USA400) after 20 hrs by broth microdilution assay; format: functional
Summary of the method: as §1

Staphylococcus aureus [9] = assay: Antibacterial activity against methicillin-resistant Staphylococcus aureus NRS123 (USA400) infected in mouse J774 cells at 16 ug/ml after 24 hrs; format: functional, organism-based
Summary of the method: (§2)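 J774 macrophages grown in DMEM with 10% FBS at 37 °C, 5% CO2. Infected with USA400 at MOI ~100:1 for 1 h, then washed with gentamicin 50 μg/mL. Treated in triplicate wells for 24 h, washed with gentamicin again and lysed with 0.1% Triton X-100. Lysate plated on tryptic soy agar for 18–22 h; CFU/mL counted.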

[10] = Selectivity index, ratio of toxic concentration for human HRT18 cells to MIC for methicillin-resistant Staphylococcus aureus; format: toxicity; settings: read-out: Selectivity Index
Staphylococcus aureus [11] = assay: Bactericidal activity against methicillin-resistant Staphylococcus aureus NRS107 up to 18 hrs by broth microdilution assay; format: functional; settings: NRS107, 18 h, read-out: MBC99.9
Staphylococcus aureus [12] = assay: Bactericidal activity against methicillin-resistant Staphylococcus aureus NRS119 up to 18 hrs by broth microdilution assay; format: functional; settings: NRS119, 18 h, read-out: MBC99.9
Staphylococcus aureus [13] = assay: Antibacterial activity against vancomycin-resistant Staphylococcus aureus VRS11a after 20 hrs by broth microdilution assay; format: functional
Summary of the method: as §1

Staphylococcus aureus [14] = assay: Ratio of MBC to MIC for methicillin-resistant Staphylococcus aureus USA300; format: functional
Summary of the method: (§3)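 MBC/MIC ratio. […] MBC by plating no-growth wells onto tryptic soy agar at 37 °C for at least 18 h; taken as the concentration giving 99.9% growth inhibition.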

Staphylococcus aureus [15] = assay: Bactericidal activity against methicillin resistant vancomycin-resistant Staphylococcus aureus VRS11a up to 18 hrs by broth microdilution assay; format: functional; settings: read-out: MBC99.9
Staphylococcus aureus [16] = assay: Ratio of MBC to MIC for vancomycin-resistant Staphylococcus aureus VRS12; format: functional
Summary of the method: as §3

Staphylococcus aureus [17] = assay: Potency index, ratio of vancomycin MIC to compound MIC for antibacterial activity against vancomycin-resistant Staphylococcus aureus VRS12; format: functional
Staphylococcus aureus [18] = assay: Antibacterial activity against methicillin-resistant Staphylococcus aureus NRS107 after 20 hrs by broth microdilution assay; format: functional; settings: NRS107, 20 h
Summary of the method: as §1

Staphylococcus aureus [19] = assay: Ratio of MBC to MIC for vancomycin-resistant Staphylococcus aureus VRS11a; format: functional
Summary of the method: as §3

Staphylococcus aureus [20] = assay: Ratio of MBC to MIC for methicillin-resistant Staphylococcus aureus NRS107; format: functional
Summary of the method: as §3

Staphylococcus aureus [21] = assay: Bactericidal activity against methicillin resistant vancomycin-resistant Staphylococcus aureus VRS10 up to 18 hrs by broth microdilution assay; format: functional; settings: VRS10, 18 h, read-out: MBC99.9
Staphylococcus aureus [22] = assay: Ratio of MBC to MIC for methicillin-resistant Staphylococcus aureus NRS123 (USA400); format: functional
Summary of the method: as §3

Staphylococcus aureus [23] = assay: Antibacterial activity against vancomycin-resistant Staphylococcus aureus VRS10 after 20 hrs by broth microdilution assay; format: functional; settings: VRS10, 20 h
Summary of the method: as §1

Staphylococcus aureus [24] = assay: Antibacterial activity against methicillin-resistant Staphylococcus aureus NRS119 after 20 hrs by broth microdilution assay; format: functional; settings: NRS119, 20 h
Summary of the method: as §1

Staphylococcus aureus [25] = assay: Bactericidal activity against methicillin resistant vancomycin-resistant Staphylococcus aureus VRS12 up to 18 hrs by broth microdilution assay; format: functional; settings: VRS12, 18 h, read-out: MBC99.9
Summary of the method: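 MBC set up from the MIC plates. Aliquots from wells with no growth spotted onto tryptic soy agar and incubated at 37 °C for at least 18 hours. MBC taken as the lowest concentration giving 99.9% inhibition of bacterial growth.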

Staphylococcus aureus [26] = assay: Ratio of MBC to MIC for vancomycin-resistant Staphylococcus aureus VRS10; format: functional
Summary of the method: as §3

HRT-18 cell line = assay: Cytotoxicity against human HRT18 cells assessed as reduction in cell viability up to 32 ug/ml after 2 hrs by MTS assay; format: cell-based; settings: hrt-18, 2 h
Staphylococcus aureus [27] = assay: Ratio of MBC to MIC for methicillin-resistant Staphylococcus aureus NRS119; format: functional
Summary of the method: as §3

J774 [28] = assay: Cytotoxicity against mouse J774 cells assessed as reduction in cell viability up to 16 ug/ml after 24 hrs by MTS assay; format: cell-based; settings: j774, 24 h
Summary of the method: (§4)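 J774 murine macrophages were grown in DMEM with 10% FBS at 37 °C, 5% CO2. Compounds were tested at 8, 16 and 32 μg/mL in triplicate for 24 h, with a DMSO-matched control. MTS was added for 4 h and absorbance read at 490 nm. Viability is given as % of DMSO control (mean ± SD); Student t-test with Holm-Sidak test.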

Staphylococcus aureus [29] = assay: Antibacterial activity against vancomycin-resistant Staphylococcus aureus VRS12 after 20 hrs by broth microdilution assay; format: functional; settings: VRS12, 20 h
Summary of the method: as §1

Staphylococcus aureus [30] = assay: Bactericidal activity against methicillin-resistant Staphylococcus aureus USA300 assessed as reduction in bacterial load at 4 times MIC after 4 hrs by time kill assay relative to control; format: functional
Staphylococcus aureus [31] = assay: Bactericidal activity against methicillin-resistant Staphylococcus aureus USA300 assessed as reduction in bacterial load at 4 times MIC after 24 hrs by time kill assay relative to control; format: functional
Staphylococcus aureus [32] = assay: Antibacterial activity against methicillin-resistant Staphylococcus aureus NRS123 (USA400) infected in mouse J774 cells at 8 ug/ml after 24 hrs; format: functional, organism-based
Summary of the method: as §2

Staphylococcus aureus [33] = assay: Inhibition of UPPS/UPPP in vancomycin-resistant Staphylococcus aureus VRS10 assessed as potentiation of vancomycin-induced antibacterial activity by measuring fold reduction in vancomycin MIC at 0.5 times MIC preincubated for 30 mins followed by vancomycin addition measured after 20 to 22 hrs by broth microdilution assay relative to control
Summary of the method: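 VRS10 suspension pre-exposed to compound at ½ × MIC for 30 min at room temperature. […] Incubation at 37 °C for 20–22 h before the MIC was read; untreated bacteria served as control.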

Staphylococcus aureus [34] = assay: Bactericidal activity against methicillin-resistant Staphylococcus aureus NRS123 (USA400) assessed as reduction in bacterial load at 4 times MIC after 8 hrs by time kill assay relative to control; format: functional
J774 [35] = assay: Cytotoxicity against mouse J774 cells assessed as reduction in cell viability up to 8 ug/ml after 24 hrs by MTS assay; format: cell-based; settings: j774, 24 h
Summary of the method: as §4

C/C(=N\NC1=NCCN1)c1sc(-c2ccc(C#CC3CC3)cc2)nc1C
CLH [1]: < 115.5 µL/min/mg | MIC (Staphylococcus aureus [2]): 8 µg/mL (≈ 22 µM) | MBC (Staphylococcus aureus [3]): 16 µg/mL (≈ 44 µM)

C/C(=N\NC(=N)N)c1sc(-c2ccc(C#CC3CCCCC3)cc2)nc1C
MBC (Staphylococcus aureus [4]): 2 µg/mL (≈ 5.27 µM) | Ratio (Staphylococcus aureus [5]): >100 | Ratio (Staphylococcus aureus [6]): >100 | Activity (Staphylococcus aureus [7]): 2.8 deltalog10CFU/ml | MIC (Staphylococcus aureus [8]): 2 µg/mL (≈ 5.27 µM) | MIC (Staphylococcus aureus [2]): 2 µg/mL (≈ 5.27 µM) | Activity (Staphylococcus aureus [9]): inactive | selectivity ratio [10]: 7 to 31 | MBC (Staphylococcus aureus [11]): 16 µg/mL (≈ 42.2 µM) | MBC (Staphylococcus aureus [12]): 4 µg/mL (≈ 10.5 µM) | MIC (Staphylococcus aureus [13]): 1 µg/mL (≈ 2.63 µM) | Ratio (Staphylococcus aureus [14]): <=3 | MBC (Staphylococcus aureus [15]): 2 µg/mL (≈ 5.27 µM) | Ratio (Staphylococcus aureus [16]): <=3 | Ratio (Staphylococcus aureus [17]): 8 | MIC (Staphylococcus aureus [18]): 16 µg/mL (≈ 42.2 µM) | Ratio (Staphylococcus aureus [19]): <=3 | Ratio (Staphylococcus aureus [20]): <=3 | MBC (Staphylococcus aureus [3]): 4 µg/mL (≈ 10.5 µM) | MBC (Staphylococcus aureus [21]): 2 µg/mL (≈ 5.27 µM) | Ratio (Staphylococcus aureus [22]): <=3 | MIC (Staphylococcus aureus [23]): 2 µg/mL (≈ 5.27 µM) | MIC (Staphylococcus aureus [24]): 4 µg/mL (≈ 10.5 µM) | MBC (Staphylococcus aureus [25]): 2 µg/mL (≈ 5.27 µM) | Ratio (Staphylococcus aureus [26]): <=3 | Activity (HRT-18 cell line): Non-Toxic | Ratio (Staphylococcus aureus [27]): <=3 | Activity (J774 [28]): Non-Toxic | MIC (Staphylococcus aureus [29]): 2 µg/mL (≈ 5.27 µM) | Activity (Staphylococcus aureus [30]): 1.9 deltalog10CFU/ml | Activity (Staphylococcus aureus [31]): 4.3 deltalog10CFU/ml

C/C(=N\NC(=N)N)c1sc(-c2ccc(C#CC3CCCC3)cc2)nc1C
MBC (Staphylococcus aureus [4]): 2 µg/mL (≈ 5.47 µM) | Ratio (Staphylococcus aureus [5]): >100 | Ratio (Staphylococcus aureus [6]): >100 | MIC (Staphylococcus aureus [8]): 2 µg/mL (≈ 5.47 µM) | MIC (Staphylococcus aureus [2]): 2 µg/mL (≈ 5.47 µM) | Activity (Staphylococcus aureus [32]): inactive | selectivity ratio [10]: 7 to 31 | MBC (Staphylococcus aureus [11]): 2 µg/mL (≈ 5.47 µM) | MBC (Staphylococcus aureus [12]): 2 µg/mL (≈ 5.47 µM) | MIC (Staphylococcus aureus [13]): 1 µg/mL (≈ 2.74 µM) | fold change (FC) (Staphylococcus aureus [33]): 512 | Activity (Staphylococcus aureus [34]): 3 deltalog10CFU/ml | Ratio (Staphylococcus aureus [14]): <=3 | MBC (Staphylococcus aureus [15]): 4 µg/mL (≈ 10.9 µM) | Ratio (Staphylococcus aureus [16]): <=3 | Ratio (Staphylococcus aureus [17]): 8 | MIC (Staphylococcus aureus [18]): 2 µg/mL (≈ 5.47 µM) | Ratio (Staphylococcus aureus [19]; read-out: Ratio): 4 | Ratio (Staphylococcus aureus [20]): <=3 | MBC (Staphylococcus aureus [3]): 4 µg/mL (≈ 10.9 µM) | MBC (Staphylococcus aureus [21]): 2 µg/mL (≈ 5.47 µM) | Activity (J774 [35]): Non-Toxic | Ratio (Staphylococcus aureus [22]): <=3 | MIC (Staphylococcus aureus [23]): 2 µg/mL (≈ 5.47 µM) | MIC (Staphylococcus aureus [24]): 1 µg/mL (≈ 2.74 µM) | MBC (Staphylococcus aureus [25]): 2 µg/mL (≈ 5.47 µM) | Ratio (Staphylococcus aureus [26]): <=3 | Activity (HRT-18 cell line): Non-Toxic | Ratio (Staphylococcus aureus [27]): <=3 | MIC (Staphylococcus aureus [29]): 2 µg/mL (≈ 5.47 µM)
